{"source": "paper PMC3288537", "about": "(ACS Chemical Biology, 2011)", "key": {"LYP": {"biological_target": "T1, LYP (Homo sapiens, UniProt Q9Y2R2)", "T1 sequence (Q9Y2R2 1-807)": "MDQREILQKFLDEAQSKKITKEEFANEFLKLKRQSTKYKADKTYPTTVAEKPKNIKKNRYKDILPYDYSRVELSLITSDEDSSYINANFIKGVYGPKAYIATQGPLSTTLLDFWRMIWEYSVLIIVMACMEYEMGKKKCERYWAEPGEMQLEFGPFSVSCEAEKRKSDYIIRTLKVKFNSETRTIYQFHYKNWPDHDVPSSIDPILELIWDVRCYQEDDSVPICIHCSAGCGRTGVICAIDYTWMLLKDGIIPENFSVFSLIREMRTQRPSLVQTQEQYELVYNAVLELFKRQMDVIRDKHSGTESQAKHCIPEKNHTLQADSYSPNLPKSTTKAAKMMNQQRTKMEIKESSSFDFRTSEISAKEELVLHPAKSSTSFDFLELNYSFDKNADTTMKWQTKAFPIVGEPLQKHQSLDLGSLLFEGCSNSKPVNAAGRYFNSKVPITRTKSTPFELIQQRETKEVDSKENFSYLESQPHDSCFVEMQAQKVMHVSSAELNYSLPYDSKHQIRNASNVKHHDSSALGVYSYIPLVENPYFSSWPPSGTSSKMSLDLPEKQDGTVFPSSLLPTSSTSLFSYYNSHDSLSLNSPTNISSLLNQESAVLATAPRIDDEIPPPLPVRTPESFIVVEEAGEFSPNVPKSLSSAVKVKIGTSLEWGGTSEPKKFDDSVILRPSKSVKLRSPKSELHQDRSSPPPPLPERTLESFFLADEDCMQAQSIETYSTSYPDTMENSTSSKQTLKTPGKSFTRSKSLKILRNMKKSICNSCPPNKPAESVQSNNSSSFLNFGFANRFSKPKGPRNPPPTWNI", "assay": "Dose-response OMFP phosphatase assay, LYP", "assay_type": "biochemical", "conditions": "read-out: IC50 LYP; OMFP substrate"}, "TCPTP": {"biological_target": "T2, TCPTP (Homo sapiens, UniProt P17706)", "T2 sequence (P17706 1-415)": "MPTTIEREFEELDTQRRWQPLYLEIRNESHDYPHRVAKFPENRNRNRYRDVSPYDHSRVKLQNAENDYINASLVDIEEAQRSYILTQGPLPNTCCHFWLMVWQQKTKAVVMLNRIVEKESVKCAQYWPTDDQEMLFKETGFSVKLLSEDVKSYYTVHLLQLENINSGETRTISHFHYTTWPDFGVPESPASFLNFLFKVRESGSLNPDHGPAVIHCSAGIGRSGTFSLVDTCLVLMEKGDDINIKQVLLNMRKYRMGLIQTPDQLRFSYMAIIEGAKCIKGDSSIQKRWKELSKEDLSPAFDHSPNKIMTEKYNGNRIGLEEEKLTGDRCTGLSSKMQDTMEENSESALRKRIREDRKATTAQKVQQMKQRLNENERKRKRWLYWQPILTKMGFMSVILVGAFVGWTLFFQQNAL", "assay": "Dose-response OMFP phosphatase assay, TCPTP", "assay_type": "biochemical", "conditions": "read-out: IC50 TCPTP; OMFP substrate", "method_in_brief": "(§1)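 Ten-point 2-fold dilution series of test compound prepared in DMSO. Fluorescence (ex 485/em 528 nm) read in kinetic mode over 10 min; progress-curve slopes taken as activity. IC50 by nonlinear regression (sigmoidal, variable slope).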"}, "LAR": {"biological_target": "LAR (Homo sapiens, UniProt P10586)", "sequence (P10586 30-1907, species assumed)": "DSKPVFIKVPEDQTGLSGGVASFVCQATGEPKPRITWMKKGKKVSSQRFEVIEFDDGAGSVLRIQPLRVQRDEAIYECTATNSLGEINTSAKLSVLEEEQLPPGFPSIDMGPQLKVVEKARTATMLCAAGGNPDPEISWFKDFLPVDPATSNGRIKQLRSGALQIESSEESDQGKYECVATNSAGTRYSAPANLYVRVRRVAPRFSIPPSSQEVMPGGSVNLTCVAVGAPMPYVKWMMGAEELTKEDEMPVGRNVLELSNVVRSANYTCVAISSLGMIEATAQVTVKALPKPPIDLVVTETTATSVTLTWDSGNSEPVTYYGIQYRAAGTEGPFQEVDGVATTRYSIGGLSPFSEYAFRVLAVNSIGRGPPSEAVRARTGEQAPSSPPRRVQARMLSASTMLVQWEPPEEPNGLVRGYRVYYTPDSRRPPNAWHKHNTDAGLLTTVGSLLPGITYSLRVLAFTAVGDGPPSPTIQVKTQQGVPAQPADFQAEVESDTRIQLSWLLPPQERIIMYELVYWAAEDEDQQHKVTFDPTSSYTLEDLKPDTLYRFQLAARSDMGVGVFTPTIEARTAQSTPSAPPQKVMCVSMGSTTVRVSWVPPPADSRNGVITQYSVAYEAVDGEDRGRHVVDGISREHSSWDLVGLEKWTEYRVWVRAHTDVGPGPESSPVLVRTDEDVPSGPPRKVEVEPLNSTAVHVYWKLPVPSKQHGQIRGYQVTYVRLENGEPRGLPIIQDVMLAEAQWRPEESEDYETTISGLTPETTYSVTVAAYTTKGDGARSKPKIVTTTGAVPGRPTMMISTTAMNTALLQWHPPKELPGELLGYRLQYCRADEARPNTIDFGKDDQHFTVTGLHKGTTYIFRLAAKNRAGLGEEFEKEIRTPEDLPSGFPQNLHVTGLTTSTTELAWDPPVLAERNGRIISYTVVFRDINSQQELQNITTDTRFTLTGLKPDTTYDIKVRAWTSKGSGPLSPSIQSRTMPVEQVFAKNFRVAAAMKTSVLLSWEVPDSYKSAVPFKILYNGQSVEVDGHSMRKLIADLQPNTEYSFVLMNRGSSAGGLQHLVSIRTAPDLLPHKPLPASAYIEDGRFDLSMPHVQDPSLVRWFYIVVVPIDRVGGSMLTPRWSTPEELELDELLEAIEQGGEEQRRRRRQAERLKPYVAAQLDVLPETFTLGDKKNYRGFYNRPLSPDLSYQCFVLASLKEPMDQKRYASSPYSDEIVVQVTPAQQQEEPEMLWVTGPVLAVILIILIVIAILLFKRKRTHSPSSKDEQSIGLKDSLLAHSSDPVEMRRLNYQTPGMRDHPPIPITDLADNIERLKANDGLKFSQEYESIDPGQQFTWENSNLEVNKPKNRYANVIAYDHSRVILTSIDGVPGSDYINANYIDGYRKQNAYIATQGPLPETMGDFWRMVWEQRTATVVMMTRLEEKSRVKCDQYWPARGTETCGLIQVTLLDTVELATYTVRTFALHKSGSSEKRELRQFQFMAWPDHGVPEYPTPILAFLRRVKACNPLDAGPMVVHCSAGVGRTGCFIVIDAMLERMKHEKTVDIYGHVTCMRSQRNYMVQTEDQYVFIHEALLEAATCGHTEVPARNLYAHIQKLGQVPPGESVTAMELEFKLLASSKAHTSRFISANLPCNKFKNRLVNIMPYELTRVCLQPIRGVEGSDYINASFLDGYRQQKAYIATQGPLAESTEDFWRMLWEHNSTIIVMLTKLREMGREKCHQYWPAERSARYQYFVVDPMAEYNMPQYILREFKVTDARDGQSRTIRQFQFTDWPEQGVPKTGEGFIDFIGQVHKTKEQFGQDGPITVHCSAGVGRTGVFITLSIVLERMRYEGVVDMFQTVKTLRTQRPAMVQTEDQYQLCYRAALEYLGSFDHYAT", "assay": "Dose-response OMFP phosphatase assay, LAR", "assay_type": "biochemical", "conditions": "read-out: IC50 LAR; OMFP substrate", "method_in_brief": "as §1"}, "[1]": {"biological_target": "T3, HePTP-DM (K105A/T106A double mutant) (Homo sapiens, UniProt P35236, K126A/T127A)", "T3 sequence (P35236 22-360 K126A/T127A limits assumed)": "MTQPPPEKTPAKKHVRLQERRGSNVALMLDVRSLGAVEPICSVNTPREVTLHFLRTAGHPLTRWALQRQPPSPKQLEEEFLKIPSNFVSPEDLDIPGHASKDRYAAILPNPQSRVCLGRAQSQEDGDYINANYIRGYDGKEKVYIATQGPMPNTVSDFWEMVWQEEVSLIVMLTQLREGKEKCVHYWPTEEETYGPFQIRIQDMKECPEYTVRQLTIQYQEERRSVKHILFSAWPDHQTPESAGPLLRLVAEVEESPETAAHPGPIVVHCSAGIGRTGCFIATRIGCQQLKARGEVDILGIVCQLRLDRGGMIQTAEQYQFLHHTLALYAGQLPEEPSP", "assay": "Dose-response OMFP phosphatase assay, HePTP K105A/T106A double mutant", "assay_type": "biochemical", "conditions": "read-out: IC50 HePTP-DM"}, "HePTP H237A mutant": {"biological_target": "T4, HePTP H237A mutant (Homo sapiens, UniProt P35236, H258A)", "T4 sequence (P35236 22-360 H258A limits assumed)": "T3 sequence (P35236 22-360 K126A/T127A limits assumed) with A105K, A106T, H237A", "assay": "Dose-response OMFP phosphatase assay, HePTP H237A mutant", "assay_type": "biochemical", "conditions": "read-out: IC50 HePTP H237A"}, "HePTP": {"biological_target": "T5, HePTP (Homo sapiens, UniProt P35236)", "T5 sequence (P35236 1-360)": "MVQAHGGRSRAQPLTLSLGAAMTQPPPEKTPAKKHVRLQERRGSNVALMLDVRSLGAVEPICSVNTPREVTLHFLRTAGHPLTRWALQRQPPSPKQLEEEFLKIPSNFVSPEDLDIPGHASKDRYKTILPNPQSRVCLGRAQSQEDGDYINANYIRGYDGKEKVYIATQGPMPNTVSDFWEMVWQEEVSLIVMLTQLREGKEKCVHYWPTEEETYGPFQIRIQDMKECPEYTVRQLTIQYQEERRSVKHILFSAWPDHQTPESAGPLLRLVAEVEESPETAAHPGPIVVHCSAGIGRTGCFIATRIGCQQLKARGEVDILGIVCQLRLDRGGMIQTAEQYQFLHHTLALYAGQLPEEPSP", "assay": "Michaelis-Menten kinetic studies with OMFP", "assay_type": "biochemical", "conditions": "various inhibitor and substrate concentrations", "method_in_brief": "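Started by adding OMFP at 0–400 μM. Initial rates read by fluorescence (ex 485/em 528 nm), corrected with no-enzyme controls. Eadie-Hofstee plots drawn; competing models compared by AICc.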"}, "[2]": {"assay": "Serum concentration in mice after i.p. injection", "assay_type": "in vivo", "conditions": "i.p. 3 mg/kg", "method_in_brief": "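Mice dosed i.p. at 3 mg/kg with test compound. Blood serum collected 5, 20, 60 and 120 min after injection for measurement of compound concentration.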"}, "Tissue concentration": {"assay": "Tissue concentration", "assay_type": "in vivo, C57B6 mice", "conditions": "mice"}}, "note": "Changes are numbered by the printed parent chain. pIC50: −log10 of the molar value. “And” between values parts separate entries of the source, which are not always exact repeats. Equal values may be shown once."}
{"compound": "O=C(O)c1ccccc1-c1ccc(/C=c2\\sc3nc4cc(Br)cnc4n3c2=O)o1", "note": "[Compound 1]", "values": [{"measurement": "pIC50", "setting": "LYP", "value": 5.72}, {"measurement": "pIC50", "setting": "TCPTP", "value": 6.00}, {"measurement": "pIC50", "setting": "LAR", "value": 4.14}, {"measurement": "pIC50", "setting": "[1]", "value": 5.18}, {"measurement": "pIC50", "setting": "HePTP H237A mutant", "value": 5.55}, {"measurement": "inhibition pattern", "setting": "HePTP", "value": "mixed inhibition pattern"}, {"measurement": "serum concentration (peak)", "setting": "[2]; 20 min, 3 mg/kg", "value": "1.24 ± 0.17 µM and 1.24 µM"}, {"measurement": "serum concentration", "setting": "[2]; 2 h", "value": "0.018 ± 0.010", "unit": "µM"}, {"measurement": "blood-brain-barrier crossing", "setting": "Tissue concentration; i.p.", "value": "does not appear to cross the BBB"}, {"measurement": "concentration in the spleen tissue", "setting": "Tissue concentration; i.p.", "value": "< 0.5", "unit": "µM"}, {"measurement": "compound in cerebellum", "setting": "Tissue concentration; i.p. 3 or 5 mg/kg, 3 h", "value": "could not be detected"}, {"measurement": "compound in brain tissue", "setting": "Tissue concentration; i.p. 3 or 5 mg/kg, 3 h, detection limit ~1 nM", "value": "could not be detected"}, {"measurement": "concentration in splenocytes", "setting": "Tissue concentration; i.p., 6 h after injection", "value": "0.265 ± 0.119", "unit": "µM"}]}
